According to ChEMBL document CHEMBL1155646, “Kinmoonosides A-C, three new cytotoxic saponins from the fruits of Acacia concinna, a medicinal plant collected in myanmar” (2000):

Each compound was assayed on HT-1080 (assay: Cytotoxicity against human HT1080 cells by 3-(4,5-dimethylthiazol-2-yl)-[…] bromide assay). Settings: read-out: ED50 (the source's name).
Format: functional
In short: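 Human HT-1080 fibrosarcoma cells were tested in a standard tetrazolium (MTT) viability assay following an earlier published protocol. Potency was reported as ED50, given in µg/mL and also converted to µM.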
For C[C@H]1O[C@@H](OC[C@H]2O[C@@H](O[C@H]3CC[C@]4(C)[C@H]5CC=C6[C@@H]7CC(C)(C)[C@@H](O)C[C@]7(C(=O)O)[C@H](O)C[C@@]6(C)[C@]5(C)CC[C@H]4C3(C)C)[C@H](O[C@@H]3O[C@H](CO)[C@@H](O)[C@H](O)[C@H]3O)[C@@H](O)[C@@H]2O)[C@H](O[C@@H]2OC[C@@H](O)[C@H](O)[C@H]2O)[C@@H](O)[C@H]1O, the EC50 was > 100 µg/mL.
For C=CC1(C)CCC(C(CO)C(=O)O)O1 (centres undefined), the EC50 was > 100 µg/mL.
C=CC(C)(O)CC/C=C(\CO)C(=O)O[C@H]1[C@H](O)[C@@H](O)C(O)O[C@@H]1C (some centres undefined) was tested, and the EC50 was > 100 µg/mL.
C=CC(C)(CC/C=C(\CO)C(=O)O)O[C@@H]1O[C@H](C)[C@@H](O)[C@H](O)[C@H]1O (some centres undefined) was tested, and the EC50 was > 100 µg/mL.
For CC1(C)C[C@H]2C3=CC[C@@H]4[C@@]5(C)CC[C@H](O[C@@H]6O[C@H](CO[C@@H]7OC[C@H](O)[C@H](O)[C@H]7O[C@@H]7OC[C@@H](O)[C@H](O)[C@H]7O)[C@@H](O)[C@H](O)[C@H]6O[C@@H]6O[C@H](CO)[C@@H](O)[C@H](O)[C@H]6O)C(C)(C)[C@@H]5CC[C@@]4(C)[C@]3(C)C[C@@H](O)[C@@]23C[C@@H]1OC3=O, the EC50 was > 100 µg/mL.
For C=CC(C)(O)CC/C=C(\CO)C(=O)O[C@H]1C[C@]2(C(=O)O[C@@H]3O[C@H](CO)[C@@H](O)[C@H](O)[C@H]3O[C@@H]3O[C@@H](C)[C@H](O[C@H]4O[C@@H](CO)[C@H](O)[C@H]4O)[C@@H](O[C@@H]4O[C@H](CO)[C@@H](O)[C@H](O)[C@H]4O)[C@H]3O)[C@H](O)C[C@]3(C)C(=CC[C@@H]4[C@@]5(C)CC[C@H](O[C@@H]6O[C@H](CO[C@@H]7OC[C@H](O)[C@H](O)[C@H]7O)[C@@H](O)[C@H](O)[C@H]6O[C@@H]6O[C@H](CO)[C@@H](O)[C@H](O)[C@H]6O)C(C)(C)[C@@H]5CC[C@]43C)[C@@H]2CC1(C)C (some centres undefined), the EC50 was 2830 nM.
In the case of CC1(C)C[C@H]2C3=CC[C@@H]4[C@@]5(C)CC[C@H](O[C@@H]6O[C@H](CO[C@@H]7OC[C@H](O)[C@H](O)[C@H]7O)[C@@H](O)[C@H](O)[C@H]6O[C@@H]6O[C@H](CO)[C@@H](O)[C@H](O)[C@H]6O)C(C)(C)[C@@H]5CC[C@@]4(C)[C@]3(C)C[C@@H](O)[C@@]2(C(=O)O)C[C@@H]1O, the EC50 is reported as > 100 µg/mL.
CC(=O)N[C@H]1[C@H](O[C@H]2CC[C@]3(C)[C@H]4CC=C5[C@@H]6CC(C)(C)[C@@H](O)C[C@]6(C(=O)O)[C@H](O)C[C@@]5(C)[C@]4(C)CC[C@H]3C2(C)C)O[C@H](CO[C@@H]2OC[C@H](O)[C@H](O)[C@H]2O)[C@@H](O)[C@@H]1O was tested, and the EC50 was > 100 µg/mL.
With C=CC(C)(CC/C=C(\C)C(=O)O)O[C@@H]1O[C@H](C)[C@@H](O)[C@H](O)[C@H]1O (mixture of isomers) the EC50 was > 100 µg/mL.
O=c1[nH]cc(F)c(=O)[nH]1 [FLUOROURACIL] gave an EC50 of 8000 nM.
C=CC(C)(O)CC/C=C(\CO)C(=O)O[C@H]1[C@H](O)[C@@H](O)[C@H](O[C@](C)(C=C)CC/C=C(\CO)C(=O)O[C@H]2C[C@]3(C(=O)O[C@@H]4O[C@H](CO)[C@@H](O)[C@H](O)[C@H]4O[C@@H]4O[C@@H](C)[C@H](O[C@H]5O[C@@H](CO)[C@H](O)[C@H]5O)[C@@H](O[C@@H]5O[C@H](CO)[C@@H](O)[C@H](O)[C@H]5O)[C@H]4O)[C@H](O)C[C@]4(C)C(=CC[C@@H]5[C@@]6(C)CC[C@H](O[C@@H]7O[C@H](CO[C@@H]8OC[C@H](O)[C@H](O)[C@H]8O)[C@@H](O)[C@H](O)[C@H]7O[C@@H]7O[C@H](CO)[C@@H](O)[C@H](O)[C@H]7O)C(C)(C)[C@@H]6CC[C@]54C)[C@@H]3CC2(C)C)O[C@@H]1C (some centres undefined) [KINMOONOSIDE B] was tested, and the EC50 was 910 nM.
C=CC(C)(O)CC/C=C(\CO)C(=O)O[C@H]1[C@H](O)[C@@H](O)[C@H](O[C@@](C)(C=C)CC/C=C(\CO)C(=O)O[C@H]2C[C@]3(C(=O)O[C@@H]4O[C@H](CO)[C@@H](O)[C@H](O)[C@H]4O[C@@H]4O[C@@H](C)[C@H](O[C@H]5O[C@@H](CO)[C@H](O)[C@H]5O)[C@@H](O[C@@H]5O[C@H](CO)[C@@H](O)[C@H](O)[C@H]5O)[C@H]4O)[C@H](O)C[C@]4(C)C(=CC[C@@H]5[C@@]6(C)CC[C@H](O[C@@H]7O[C@H](CO[C@@H]8OC[C@H](O)[C@H](O)[C@H]8O)[C@@H](O)[C@H](O)[C@H]7O[C@@H]7O[C@H](CO)[C@@H](O)[C@H](O)[C@H]7O)C(C)(C)[C@@H]6CC[C@]54C)[C@@H]3CC2(C)C)O[C@@H]1C (some centres undefined) [KINMOONOSIDES A] showed an EC50 of 700 nM.
For C=CC(C)(O)CC/C=C(\C)C(=O)O (centres undefined) [MENTHIAFOLIC ACID], the EC50 was > 100 µg/mL.
In the case of CC(=O)N[C@H]1[C@H](O[C@H]2CC[C@]3(C)[C@H]4CC=C5[C@@H]6CC(C)(C)[C@@H](O)C[C@]6(C(=O)O)[C@H](O)C[C@@]5(C)[C@]4(C)CC[C@H]3C2(C)C)O[C@H](CO[C@@H]2OC[C@H](O)[C@H](O)[C@H]2O[C@@H]2OC[C@@H](O)[C@H](O)[C@H]2O)[C@@H](O)[C@@H]1O [PROSAPOGENIN 2], the EC50 is reported as > 100 µg/mL.
